# What was measured:
# Format in all cases: functional
# Klebsiella aerogenes [1] = experiment: Minimum inhibitory concentration against aerobic organism Enterobacter aerogenes strain 2828
# Summary of the method: (§1)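 Agar-dilution MIC in µg/mL against aerobic bacterial strains on tryptocase soy agar, with inoculum applied as spots. Most series used 10^5 cfu per spot, and a later series used 10^4 cfu per spot. In some tables, footnoted strains were instead tested on Mueller-Hinton or nutrient agar. β-Lactamase-producing strains are flagged.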
# Enterococcus faecalis = experiment: Minimum inhibitory concentration against aerobic organism Streptococcus faecalis strain 2864; summary of the method: as §1
# Escherichia coli = experiment: MIC against aerobic organism Escherichia coli strain 2891; conditions: Escherichia coli; read-out: MIC; summary of the method: as §1
# Salmonella = experiment: Minimum inhibitory concentration against aerobic organism Salmonella strain 3860; summary of the method: as §1
# Enterobacter cloacae = experiment: Minimum inhibitory concentration against aerobic organism Enterobacter cloacae strain 2646; conditions: Enterobacter cloacae; read-out: MIC; summary of the method: as §1
# Morganella morganii = experiment: Minimum inhibitory concentration against aerobic organism Morganella morganii strain 2833; conditions: Morganella morganii; read-out: MIC; summary of the method: as §1
# Klebsiella pneumoniae [2] = experiment: Minimum inhibitory concentration against aerobic organism Klebsiella pneumoniae strain 4005; summary of the method: as §1
# Proteus mirabilis = experiment: Minimum inhibitory concentration against aerobic organism Proteus mirabilis strain 2830; conditions: Proteus mirabilis; read-out: MIC; summary of the method: as §1
# Pseudomonas aeruginosa = experiment: Minimum inhibitory concentration against aerobic organism Pseudomonas aeruginosa strain 2835; summary of the method: as §1
# Proteus vulgaris = experiment: Minimum inhibitory concentration against aerobic organism Proteus vulgaris strain 2829; conditions: Proteus vulgaris; read-out: MIC; summary of the method: as §1
# Staphylococcus aureus [3] = experiment: Minimum inhibitory concentration against aerobic organism Staphylococcus aureus strain 2868; conditions: Staphylococcus aureus; read-out: MIC; summary of the method: as §1
# Staphylococcus aureus [4] = experiment: Minimum inhibitory concentration against aerobic organism Staphylococcus aureus strain 2865; summary of the method: as §1
# [5] = Minimum inhibitory concentration against aerobic organism Salmonella schottmuelleri strain 2837; conditions: Salmonella; read-out: MIC; summary of the method: as §1
# Serratia marcescens = experiment: Minimum inhibitory concentration against aerobic organism Serratia marcescens strain 2852; conditions: Serratia marcescens; read-out: MIC; summary of the method: as §1
# Klebsiella pneumoniae [6] = experiment: Minimum inhibitory concentration against aerobic organism Klebsiella pneumoniae strain 2882; conditions: Klebsiella pneumoniae; read-out: MIC; summary of the method: as §1
# Shigella = experiment: Minimum inhibitory concentration against aerobic organism Shigella species strain 2880; conditions: Shigella; read-out: MIC; summary of the method: as §1
# Streptococcus pyogenes = experiment: Minimum inhibitory concentration against aerobic organism Streptococcus pyogenes strain 3124; conditions: Streptococcus pyogenes; read-out: MIC; summary of the method: as §1
# Klebsiella aerogenes [7] = experiment: Minimum inhibitory concentration against aerobic organism Enterobacter aerogenes strain 2906; conditions: Klebsiella aerogenes; read-out: MIC; summary of the method: as §1
SMILES,MIC (Klebsiella aerogenes [1]) [µg/mL],MIC (Enterococcus faecalis) [µg/mL],MIC (Escherichia coli) [µg/mL],MIC (Salmonella) [µg/mL],MIC (Enterobacter cloacae) [µg/mL],MIC (Morganella morganii) [µg/mL],MIC (Klebsiella pneumoniae [2]) [µg/mL],MIC (Proteus mirabilis) [µg/mL],MIC (Pseudomonas aeruginosa) [µg/mL],MIC (Proteus vulgaris) [µg/mL],MIC (Staphylococcus aureus [3]) [µg/mL],MIC (Staphylococcus aureus [4]) [µg/mL],MIC [5] [µg/mL],MIC (Serratia marcescens) [µg/mL],MIC (Klebsiella pneumoniae [6]) [µg/mL],MIC (Shigella) [µg/mL],MIC (Streptococcus pyogenes) [µg/mL],MIC (Klebsiella aerogenes [7]) [µg/mL]
Cn1nnnc1SCC1=C(C(=O)[O-])N2C(=O)[C@@H](Nc3cc[n+](Cc4ccc(F)cc4)cc3)[C@H]2SC1,1,128,< 0.06,4,0.125,32,8,64,> 128,0.25,1,0.5,,,,,,
CN(C)CCn1nnnc1SCC1=C(C(=O)[O-])N2C(=O)[C@@H](Nc3cc[n+](Cc4ccccc4)cc3)[C@H]2SC1,0.5,128,< 0.06,2,0.25,64,4,128,> 128,0.125,4,0.5,,,,,,
CC(=O)OCC1=C(C(=O)[O-])N2C(=O)[C@@H](Nc3cc[n+](C)cc3)[C@H]2SC1,,> 128,> 128,,> 128,> 128,,> 128,> 128,< 0.5,64,,8,> 128,32,64,2,> 128
COC(=O)c1c[n+](C)ccc1N[C@@H]1C(=O)N2C(C(=O)[O-])=C(CSc3nnnn3C)CS[C@H]12,,> 128,> 128,,> 128,> 128,,> 128,> 128,> 128,> 128,,128,> 128,> 128,> 128,32,> 128

# Next, values leading:
MIC (Klebsiella aerogenes [1]) [µg/mL],MIC (Enterococcus faecalis) [µg/mL],MIC (Escherichia coli) [µg/mL],MIC (Salmonella) [µg/mL],MIC (Enterobacter cloacae) [µg/mL],MIC (Morganella morganii) [µg/mL],MIC (Klebsiella pneumoniae [2]) [µg/mL],MIC (Proteus mirabilis) [µg/mL],MIC (Pseudomonas aeruginosa) [µg/mL],MIC (Proteus vulgaris) [µg/mL],MIC (Staphylococcus aureus [3]) [µg/mL],MIC (Staphylococcus aureus [4]) [µg/mL],MIC [5] [µg/mL],MIC (Serratia marcescens) [µg/mL],MIC (Klebsiella pneumoniae [6]) [µg/mL],MIC (Shigella) [µg/mL],MIC (Streptococcus pyogenes) [µg/mL],MIC (Klebsiella aerogenes [7]) [µg/mL],SMILES
32,> 128,0.125,128,1,> 128,128,> 128,> 128,0.25,> 128,8,,,,,,,CCO[n+]1ccc(N[C@@H]2C(=O)N3C(C(=O)[O-])=C(CSc4nnnn4C)CS[C@H]23)cc1
,> 128,< 0.06,,0.125,32,,64,> 128,< 0.06,2,,< 0.06,64,0.125,< 0.06,< 0.06,8,Cn1nnnc1SCC1=C(C(=O)[O-])N2C(=O)[C@@H](Nc3cc[n+](COCC(Cl)(Cl)Cl)cc3)[C@H]2SC1
,> 128,4,,64,> 128,,64,> 128,1,32,,4,> 128,8,2,2,32,Cn1nnnc1SCC1=C(C(=O)[O-])N2C(=O)[C@@H](Nc3cc[n+](CC(=O)[O-])cc3)[C@H]2SC1.[Na+]
,> 128,0.125,,32,> 128,,64,> 128,< 0.06,16,,1,> 128,1,0.5,0.125,64,COC[n+]1ccc(N[C@@H]2C(=O)N3C(C(=O)[O-])=C(CSc4nnnn4C)CS[C@H]23)cc1
,> 128,4,,8,> 128,,> 128,> 128,> 128,4,,1,> 128,1,< 0.5,< 0.5,64,Cn1nnnc1SCC1=C(C(=O)[O-])N2C(=O)[C@@H](Nc3cc[n+](CCc4ccccc4)cc3)[C@H]2SC1
,> 128,< 0.06,,< 0.06,> 128,,> 128,> 128,4,4,,< 0.06,128,1,< 0.06,< 0.06,4,Cn1nnnc1SCC1=C(C(=O)[O-])N2C(=O)[C@@H](Nc3cc[n+](COCC(F)(F)F)cc3)[C@H]2SC1
,> 128,< 0.5,,2,0.5,,2,> 128,< 0.06,64,,4,> 128,1,< 0.5,1,0.5,CC[n+]1ccc(N[C@@H]2C(=O)N3C(C(=O)[O-])=C(CSc4nnnn4C)CS[C@H]23)cc1
